Measurements taken from ChEMBL document CHEMBL4842372, “Discovery of ARD-2585 as an Exceptionally Potent and Orally Active PROTAC Degrader of Androgen Receptor for the Treatment of Advanced Prostate Cancer” (J Med Chem, 2021).
Active and inactive are the calls of the source. No cut-off for these calls is given here.

Key:
[1] = tested on: LNCaP; assay: Growth inhibition of human LNCaP cells carrying AR T878A mutant assessed as cell viability by WST-8 assay; assay type: functional, cell-based
[2] = Drug distribution in plasma of CB17:SCID mouse xenografted with human VCaP cells at 20 mg/kg, po measured at 6 hrs by LCMS analysis; assay type: ADME, organism-based
How it was run: (§1)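 Tumor-bearing male CB17 SCID mice (VCaP xenografts) given one 20 mg/kg oral dose in 100% PEG200, three mice per time point; plasma, tumor, liver, kidney, prostate and heart taken at 1, 6 and 24 h; tissues homogenised in water/acetonitrile, protein precipitated with cold acetonitrile, drug quantified by LC–MS/MS; ratios are tissue over plasma level.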

[3] = Drug distribution in prostate gland of CB17:SCID mouse xenografted with human VCaP cells at 20 mg/kg, po measured at 6 hrs by LCMS analysis; assay type: ADME, organism-based; conditions: read-out: Drug uptake; how it was run: as §1
[4] = Drug distribution in tumor of CB17:SCID mouse xenografted with human VCaP cells at 20 mg/kg, po measured at 6 hrs by LCMS analysis; assay type: ADME, organism-based, Neoplasm; conditions: read-out: Drug uptake; how it was run: as §1
[5] = Drug distribution in tumor of CB17:SCID mouse xenografted with human VCaP cells at 20 mg/kg, po measured at 24 hrs by LCMS analysis; assay type: ADME, organism-based, Neoplasm; conditions: read-out: Drug uptake; how it was run: as §1
[6] = tested on: VCaP; assay: Antitumor activity against human VCaP cells xenografted in CB17:SCID mouse assessed as reduction in AR protein level in tumor at 10 mg/kg, po for 3 days measured at 6 hrs by Western blot analysis; assay type: functional; conditions: 72 h, time 3 day
How it was run: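 Male CB17 SCID mice bearing subcutaneous VCaP tumors (5 × 10^6 cells in Matrigel); dosed by oral gavage in 100% PEG200 at 10 mg/kg daily for 3 days; tumors harvested 3, 6 and 24 h post-dose, lysed in RIPA, Western blot for AR with GAPDH loading control, bands quantified by densitometry relative to loading control.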

[7] = Drug distribution in plasma of CB17:SCID mouse xenografted with human VCaP cells at 20 mg/kg, po measured at 1 hrs by LCMS analysis; assay type: ADME, organism-based; how it was run: as §1
[8] = Drug distribution in CB17:SCID mouse xenografted with human VCaP cells assessed as tumor to plasma ratio at 20 mg/kg, po measured at 1 hrs by LCMS analysis; assay type: ADME, organism-based; how it was run: as §1
[9] = Drug distribution in kidney of CB17:SCID mouse xenografted with human VCaP cells at 20 mg/kg, po measured at 1 hrs by LCMS analysis; assay type: ADME, organism-based; conditions: read-out: Drug uptake; how it was run: as §1
[10] = Drug distribution in prostate gland of CB17:SCID mouse xenografted with human VCaP cells at 20 mg/kg, po measured at 1 hrs by LCMS analysis; assay type: ADME, organism-based; conditions: read-out: Drug uptake; how it was run: as §1
[11] = Drug distribution in CB17:SCID mouse xenografted with human VCaP cells assessed as prostate gland to plasma ratio at 20 mg/kg, po measured at 1 hrs by LCMS analysis; assay type: ADME, organism-based; how it was run: as §1
[12] = Drug distribution in liver of CB17:SCID mouse xenografted with human VCaP cells at 20 mg/kg, po measured at 6 hrs by LCMS analysis; assay type: ADME, organism-based; conditions: read-out: Drug uptake; how it was run: as §1
[13] = Drug distribution in CB17:SCID mouse xenografted with human VCaP cells assessed as liver to plasma ratio at 20 mg/kg, po measured at 6 hrs by LCMS analysis; assay type: ADME, organism-based; how it was run: as §1
[14] = Drug distribution in kidney of CB17:SCID mouse xenografted with human VCaP cells at 20 mg/kg, po measured at 6 hrs by LCMS analysis; assay type: ADME, organism-based; conditions: read-out: Drug uptake; how it was run: as §1
[15] = Drug distribution in heart of CB17:SCID mouse xenografted with human VCaP cells at 20 mg/kg, po measured at 6 hrs by LCMS analysis; assay type: ADME, organism-based; conditions: read-out: Drug uptake; how it was run: as §1
[16] = Drug distribution in CB17:SCID mouse xenografted with human VCaP cells assessed as liver to plasma ratio at 20 mg/kg, po measured at 24 hrs by LCMS analysis; assay type: ADME, organism-based; how it was run: as §1
[17] = Drug distribution in kidney of CB17:SCID mouse xenografted with human VCaP cells at 20 mg/kg, po measured at 24 hrs by LCMS analysis; assay type: ADME, organism-based; conditions: read-out: Drug uptake; how it was run: as §1
[18] = Drug distribution in CB17:SCID mouse xenografted with human VCaP cells assessed as kidney to plasma ratio at 20 mg/kg, po measured at 24 hrs by LCMS analysis; assay type: ADME, organism-based; how it was run: as §1
[19] = Drug distribution in CB17:SCID mouse xenografted with human VCaP cells assessed as heart to plasma ratio at 20 mg/kg, po measured at 24 hrs by LCMS analysis; assay type: ADME, organism-based; how it was run: as §1
[20] = tested on: VCaP; assay: Antitumor activity against human VCaP cells xenografted in CB17:SCID mouse assessed as tumor growth inhibition at 10 mg/kg, po treated for 37 days relative to control; assay type: functional; conditions: 888 h, time 37 day, read-out: TGI
[21] = tested on: VCaP; assay: Antitumor activity against human VCaP cells xenografted in CB17:SCID mouse assessed as tumor growth inhibition at 20 mg/kg, po treated for 37 days relative to control; assay type: functional; conditions: 888 h, time 37 day, read-out: TGI
[22] = molecular target: T1, Protein cereblon/Androgen receptor (Homo sapiens, UniProt P10275+Q96SW2); assay: Protac activity at CRBN/AR in human VCaP cells assessed as reduction in AR protein level at 0.1 nM after 24 hrs by Western blot analysis relative to control; assay type: cell-based
T1 sequence (P10275 whole entry, looked up): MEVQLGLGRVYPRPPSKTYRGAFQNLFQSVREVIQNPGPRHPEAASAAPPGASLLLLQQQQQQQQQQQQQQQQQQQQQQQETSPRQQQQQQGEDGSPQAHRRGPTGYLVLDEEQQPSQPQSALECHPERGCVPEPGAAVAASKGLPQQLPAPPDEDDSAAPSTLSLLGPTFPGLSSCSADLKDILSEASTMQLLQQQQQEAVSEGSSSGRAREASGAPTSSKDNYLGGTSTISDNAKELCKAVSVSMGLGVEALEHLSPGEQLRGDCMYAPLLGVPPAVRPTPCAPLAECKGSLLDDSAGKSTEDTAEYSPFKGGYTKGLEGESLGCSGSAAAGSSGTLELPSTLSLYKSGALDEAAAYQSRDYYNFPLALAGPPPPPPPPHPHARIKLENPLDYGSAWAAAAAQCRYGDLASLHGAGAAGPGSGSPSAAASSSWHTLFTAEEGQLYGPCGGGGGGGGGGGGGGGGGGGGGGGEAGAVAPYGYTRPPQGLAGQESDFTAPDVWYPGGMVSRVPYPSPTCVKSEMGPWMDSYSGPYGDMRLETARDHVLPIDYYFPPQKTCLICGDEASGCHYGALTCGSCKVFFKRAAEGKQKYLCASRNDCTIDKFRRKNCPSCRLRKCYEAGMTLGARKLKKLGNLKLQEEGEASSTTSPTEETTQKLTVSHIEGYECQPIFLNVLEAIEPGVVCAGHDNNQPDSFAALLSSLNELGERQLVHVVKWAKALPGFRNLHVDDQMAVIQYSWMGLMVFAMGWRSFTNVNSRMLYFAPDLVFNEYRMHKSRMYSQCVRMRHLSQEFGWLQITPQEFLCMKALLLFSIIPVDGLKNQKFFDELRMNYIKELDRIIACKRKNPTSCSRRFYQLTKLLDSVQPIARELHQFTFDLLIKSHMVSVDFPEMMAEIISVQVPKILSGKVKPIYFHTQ
T1 sequence (Q96SW2 whole entry, looked up): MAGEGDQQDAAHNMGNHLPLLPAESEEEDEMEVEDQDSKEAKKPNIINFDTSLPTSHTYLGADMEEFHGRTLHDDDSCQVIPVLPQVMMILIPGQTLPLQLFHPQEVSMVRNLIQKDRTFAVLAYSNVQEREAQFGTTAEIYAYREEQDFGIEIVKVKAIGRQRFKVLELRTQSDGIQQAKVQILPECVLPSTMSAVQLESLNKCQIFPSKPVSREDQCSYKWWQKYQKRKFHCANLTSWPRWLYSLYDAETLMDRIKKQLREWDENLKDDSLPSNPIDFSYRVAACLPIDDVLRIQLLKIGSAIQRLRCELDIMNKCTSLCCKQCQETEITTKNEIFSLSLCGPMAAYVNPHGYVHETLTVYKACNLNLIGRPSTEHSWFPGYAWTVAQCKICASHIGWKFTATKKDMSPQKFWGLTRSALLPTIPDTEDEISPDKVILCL
How it was run: (§2)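 Western blot of AR after 24 h exposure to a concentration series in ATCC-derived cells, all with 10% FBS at 37 °C and 5% CO2: LNCaP and 22Rv1 in RPMI1640, VCaP in DMEM with Glutamax, MDA-PCa-2b in F-12K. Lysis in RIPA with protease and phosphatase inhibitors, then 4–12% SDS-PAGE and PVDF transfer. Band minus background is normalised to GAPDH.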

[23] = molecular target: T1, Protein cereblon/Androgen receptor; assay: Protac activity at CRBN/AR in human VCaP cells assessed as maximal AR degradation at 0.1 nM after 24 hrs by Western blot analysis relative to control; assay type: cell-based; how it was run: as §2
[24] = tested on: Protein cereblon/Androgen receptor (Homo sapiens), P10275+Q96SW2 [T878A]; assay: Protac activity at CRBN/AR T878A mutant in human LNCaP cells assessed as maximal AR degradation at 0.3 nM after 24 hrs by Western blot analysis relative to control; assay type: cell-based; how it was run: as §2
[25] = molecular target: T1, Protein cereblon/Androgen receptor; assay: Protac activity at CRBN/AR in human 22Rv1 cells assessed as maximal AR degradation at 0.1 nM after 24 hrs by Western blot analysis relative to control; assay type: cell-based; how it was run: as §2
[26] = tested on: Protein cereblon/Androgen receptor (Homo sapiens), P10275+Q96SW2 [T878A]; assay: Protac activity at CRBN/AR T878A mutant in human LNCaP cells assessed as reduction in AR protein level at 3 nM after 24 hrs by Western blot analysis relative to control; assay type: cell-based; how it was run: as §2
[27] = tested on: LNCaP; assay: Potency index, ratio of ARV-110 IC50 to compound IC50 for reduction in AR degradation human LNCaP cells after 24 hrs by Western blot analysis; assay type: functional
[28] = Potency index, ratio of ARV-110 IC50 to compound IC50 for reduction in AR degradation human MDA-PCa-2b cells after 24 hrs by Western blot analysis relative to control; assay type: functional
[29] = tested on: Protein cereblon/Androgen receptor (Homo sapiens), P10275+Q96SW2 [T878A]; assay: Protac activity at CRBN/AR T878A mutant in human LNCaP cells assessed as reduction in AR protein level at 100 nM after 3 hrs in presence of MG-132 by Western blot analysis

Work on CN(c1ccc(C#N)c(Cl)c1)[C@H]1CC[C@H](NC(=O)c2ccc(N3CCN(C4CN(c5ccc6c(c5)C(=O)N(C5CCC(=O)NC5=O)C6=O)C4)CC3)cc2)CC1 (some centres undefined) yielded an IC50 [1] of 16.2 nM, a concentration at 6 h [2] of 87 ng/mL and a concentration at 6 h [3] of 76 ng/g. It also gave a concentration at 6 h [4] of 201 ng/g, a concentration at 24 h [5] of 301 ng/g and an inhibition in vivo at 10 mg/kg [6] of 60%. For the same molecule, the concentration at 1 h [7] was 70 ng/mL, the Kp at 1 h [8] was 0.7 and the concentration at 1 h [9] was 437 ng/g. For the same molecule, the concentration at 1 h [10] was 25 ng/g, the Kp at 1 h [11] was 0.4 and the concentration at 6 h [12] was 3510 ng/g. It also gave a Kp at 6 h [13] of 26.2, a concentration at 6 h [14] of 661 ng/g and a concentration at 6 h [15] of 339 ng/g. It also gave a Kp at 24 h [16] of 32.1, a concentration at 24 h [17] of 366 ng/g and a Kp at 24 h [18] of 1.7. It also gave a Kp at 24 h [19] of 3.2, an inhibition in vivo at 10 mg/kg [20] of 54.9% and an inhibition in vivo at 20 mg/kg [21] of 74.3%. The inhibition [22] was greater than 80%, the Emax [23] was greater than 95% and the Emax [24] was greater than 95%. It also gave an Emax [25] greater than 95%, an inhibition [26] of 80% and a Ratio [27] of 10. For the same molecule, the Ratio [28] was 1000 and the Activity [29] was “inactive”.
